Experimental data as given in ChEMBL document CHEMBL1149773, “Synthesis, determination of the lipophilicity, anticancer and antimicrobial properties of some fused 1,2,4-triazole derivatives” (Eur J Med Chem, 2008).
In brackets after ≈: the same amount, converted by molar mass.

What was measured:
[1] = tested on: Klebsiella aerogenes; assay: Antimicrobial activity against Enterobacter aerogenes at 480.6 uM by disc-diffusion method; type: functional; details: read-out: IZ
In short: (§1)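 Kirby–Bauer disc diffusion: 5 mm paper discs soaked in compound solution in DMSO (100 or 200 µg/mL; reference drugs 200 µg/mL) and laid on inoculated Mueller-Hinton agar (bacteria) or Sabouraud agar (C. albicans, Aspergillus). DMSO discs were the control. Plates ran 24 h at 35 °C. Inhibition zone diameter was scored 0–10 mm R, 11–16 mm I, 17–25 mm S; triplicate.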

[2] = tested on: Candida albicans; assay: Antimicrobial activity against Candida albicans ATCC 10231 after 24 hrs by microdilution assay; type: functional; details: ATCC 10231, 24 h
[3] = tested on: Staphylococcus epidermidis; assay: Antimicrobial activity against Staphylococcus epidermidis at 480.6 uM by disc-diffusion method; type: functional; details: read-out: IZ; in short: as §1
[4] = tested on: Klebsiella pneumoniae; assay: Antimicrobial activity against Klebsiella pneumoniae at 480.6 uM by disc-diffusion method; type: functional; details: read-out: IZ; in short: as §1
[5] = tested on: Pseudomonas aeruginosa; assay: Antimicrobial activity against Pseudomonas aeruginosa ATCC 27853 at 480.6 uM by disc-diffusion method; type: functional; details: read-out: IZ; in short: as §1
[6] = tested on: Streptococcus agalactiae; assay: Antimicrobial activity against Streptococcus agalactiae at 480.6 uM by disc-diffusion method; type: functional; details: read-out: IZ; in short: as §1
[7] = tested on: Escherichia coli; assay: Antimicrobial activity against Escherichia coli ATCC 25922 at 480.6 uM by disc-diffusion method; type: functional; details: read-out: IZ; in short: as §1
[8] = tested on: Streptococcus pyogenes; assay: Antimicrobial activity against Streptococcus pyogenes at 480.6 uM by disc-diffusion method; type: functional; details: read-out: IZ; in short: as §1
[9] = tested on: Staphylococcus aureus; assay: Antimicrobial activity against Staphylococcus aureus ATCC 25923 at 480.6 uM by disc-diffusion method; type: functional; details: read-out: IZ; in short: as §1
[10] = tested on: Candida albicans; assay: microbe, parasite or virus in culture; details: ATCC 10231, read-out: IZ
[11] = tested on: Aspergillus sp.; assay: Antimicrobial activity against Aspergillus sp. at 480.6 uM by disc-diffusion method; type: functional; details: read-out: IZ; in short: as §1
[12] = tested on: Proteus vulgaris; assay: Antimicrobial activity against Proteus vulgaris at 480.6 uM by disc-diffusion method; type: functional; details: read-out: IZ; in short: as §1
[13] = tested on: Klebsiella aerogenes; assay: Antimicrobial activity against Enterobacter aerogenes at 572.4 uM by disc-diffusion method; type: functional; details: read-out: IZ; in short: as §1
[14] = tested on: Streptococcus agalactiae; assay: Antimicrobial activity against Streptococcus agalactiae at 572.4 uM by disc-diffusion method; type: functional; details: read-out: IZ
In short: (§2)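 Kirby–Bauer disc diffusion on Mueller-Hinton medium. Sterile 5 mm paper discs are impregnated with agent dissolved in DMSO and placed on inoculated agar. DMSO discs serve as solvent control. Plates are incubated 24 h at 35 °C. Inhibition zone diameter is scored as 0–10 mm resistant, 11–16 mm intermediate, or 17–25 mm susceptible. Each assay is run three times.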

[15] = tested on: Pseudomonas aeruginosa; assay: Antimicrobial activity against Pseudomonas aeruginosa ATCC 27853 at 572.4 uM by disc-diffusion method; type: functional; details: read-out: IZ; in short: as §1
[16] = tested on: Escherichia coli; assay: microbe, parasite or virus in culture; details: ATCC 25922, read-out: IZ
[17] = tested on: Staphylococcus aureus; assay: Antimicrobial activity against Staphylococcus aureus ATCC 25923 after 24 hrs by microdilution assay; type: functional; details: ATCC 25923, 24 h
[18] = tested on: Streptococcus pyogenes; assay: Antimicrobial activity against Streptococcus pyogenes at 572.4 uM by disc-diffusion method; type: functional; details: read-out: IZ; in short: as §2
[19] = tested on: Klebsiella pneumoniae; assay: Antimicrobial activity against Klebsiella pneumoniae at 572.4 uM by disc-diffusion method; type: functional; details: read-out: IZ; in short: as §1
[20] = tested on: Proteus vulgaris; assay: Antimicrobial activity against Proteus vulgaris at 572.4 uM by disc-diffusion method; type: functional; details: read-out: IZ; in short: as §1
[21] = tested on: Pseudomonas aeruginosa; assay: Antimicrobial activity against Pseudomonas aeruginosa ATCC 27853 after 24 hrs by microdilution assay; type: functional; details: ATCC 27853, 24 h
[22] = tested on: Aspergillus sp.; assay: Antimicrobial activity against Aspergillus sp. at 572.4 uM by disc-diffusion method; type: functional; details: read-out: IZ; in short: as §1
[23] = tested on: Staphylococcus aureus; assay: Antimicrobial activity against Staphylococcus aureus ATCC 25923 at 572.4 uM by disc-diffusion method; type: functional; details: read-out: IZ; in short: as §2
[24] = tested on: Candida albicans; assay: Antimicrobial activity against Candida albicans ATCC 10231 at 572.4 uM by disc-diffusion method; type: functional; details: read-out: IZ; in short: as §1
[25] = tested on: Staphylococcus epidermidis; assay: Antimicrobial activity against Staphylococcus epidermidis at 572.4 uM by disc-diffusion method; type: functional; details: read-out: IZ; in short: as §1

Structure (SMILES): Clc1ccc(COC(Cn2ccnc2)c2ccc(Cl)cc2Cl)c(Cl)c1 (stereo not given) [MICONAZOLE]
- zone of inhibition at 480.6 µM [1]: 0 mm
- MIC [2]: 37.5 µM (≈ 15.6 µg/mL)
- zone of inhibition at 480.6 µM [3]: 0 mm
- zone of inhibition at 480.6 µM [4]: 0 mm
- zone of inhibition at 480.6 µM [5]: 0 mm
- zone of inhibition at 480.6 µM [6]: 0 mm
- zone of inhibition at 480.6 µM [7]: 0 mm
- zone of inhibition at 480.6 µM [8]: 0 mm
- zone of inhibition at 480.6 µM [9]: 0 mm
- zone of inhibition at 480.6 µM [10]: 17 mm
- zone of inhibition at 480.6 µM [11]: 0 mm
- zone of inhibition at 480.6 µM [12]: 0 mm

Structure (SMILES): CC1(C)S[C@@H]2[C@H](NC(=O)[C@H](N)c3ccccc3)C(=O)N2[C@H]1C(=O)O [AMPICILLIN]
- zone of inhibition at 572.4 µM [13]: 0 mm
- zone of inhibition at 572.4 µM [14]: 17 mm
- zone of inhibition at 572.4 µM [15]: 11 mm
- zone of inhibition at 572.4 µM [16]: 17 mm
- MIC [17]: 35.8 µM (≈ 12.5 µg/mL)
- zone of inhibition at 572.4 µM [18]: 17 mm
- zone of inhibition at 572.4 µM [19]: 0 mm
- zone of inhibition at 572.4 µM [20]: 0 mm
- MIC [21]: > 358 µM
- zone of inhibition at 572.4 µM [22]: 0 mm
- zone of inhibition at 572.4 µM [23]: 17 mm
- zone of inhibition at 572.4 µM [24]: 0 mm
- zone of inhibition at 572.4 µM [25]: 11 mm
